# In ChEMBL document CHEMBL2440078, “Synthesis and biological evaluation of novel C-aryl d-glucofuranosides as sodium-dependent glucose co-transporter 2 inhibitors” (Bioorg Med Chem, 2013):
# Biological target: T1, Sodium/glucose cotransporter 2 (Homo sapiens, UniProt P31639)
# T1 sequence (P31639 whole entry): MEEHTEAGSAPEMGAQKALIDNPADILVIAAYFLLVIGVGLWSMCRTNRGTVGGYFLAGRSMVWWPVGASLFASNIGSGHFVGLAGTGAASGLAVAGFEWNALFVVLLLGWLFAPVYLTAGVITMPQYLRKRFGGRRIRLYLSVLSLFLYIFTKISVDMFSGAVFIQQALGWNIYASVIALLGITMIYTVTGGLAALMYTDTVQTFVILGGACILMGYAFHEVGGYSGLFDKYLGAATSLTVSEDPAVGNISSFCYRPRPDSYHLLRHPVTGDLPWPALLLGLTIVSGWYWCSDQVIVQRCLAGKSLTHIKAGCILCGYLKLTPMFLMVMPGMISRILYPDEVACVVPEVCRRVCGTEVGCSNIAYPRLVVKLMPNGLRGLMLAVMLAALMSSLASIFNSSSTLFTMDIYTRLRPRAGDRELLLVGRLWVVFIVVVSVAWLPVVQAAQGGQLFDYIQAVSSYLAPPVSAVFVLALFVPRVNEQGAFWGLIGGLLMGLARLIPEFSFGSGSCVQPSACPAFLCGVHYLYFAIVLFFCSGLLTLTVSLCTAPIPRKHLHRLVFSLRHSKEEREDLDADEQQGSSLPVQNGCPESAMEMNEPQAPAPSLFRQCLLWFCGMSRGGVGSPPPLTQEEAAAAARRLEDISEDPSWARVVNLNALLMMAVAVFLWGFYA
# Experiment: Inhibition of human SGLT2 expressed in CHO-K1 cells assessed as inhibition of [14C]-AMG uptake up to 120 mins by scintillation counting method
# Type: cell-based
# How it was run: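 Uptake of 3 µM [¹⁴C]-AMG ± inhibitor at 37 °C, stopped with ice-cold KRH. Cells lysed in 0.1% SDS 24 h, then counted. Inhibition vs DMSO-only wells. EC₅₀ from sigmoidal fit, mean of ≥3 determinations.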
row,Compound,EC50 [µM]
1,CCOc1ccc(Cc2cc([C@@H]3O[C@H]([C@H](O)CO)[C@H](O)[C@H]3O)ccc2C)cc1,34
2,Cc1ccc([C@@H]2O[C@H]([C@H](O)CO)[C@H](O)[C@H]2O)cc1Cc1ccc(C(C)C)cc1,11
3,CCc1ccc(Cc2cc([C@@H]3O[C@H]([C@H](O)CO)[C@H](O)[C@H]3O)ccc2C)cc1,2.5
4,CCOc1ccc(Cc2cc([C@@H]3O[C@H]([C@H](O)CO)[C@H](O)[C@H]3O)c(OC)cc2Cl)cc1,46
5,COc1cc(Cl)c(Cc2ccc(C(C)C)cc2)cc1[C@@H]1O[C@H]([C@H](O)CO)[C@H](O)[C@H]1O,21
6,CCc1ccc(Cc2cc([C@@H]3O[C@H]([C@H](O)CO)[C@H](O)[C@H]3O)c(OC)cc2Cl)cc1,0.62
7,OC[C@@H](O)[C@H]1O[C@@H](c2ccc(Cl)c(Cc3ccc(Oc4ccccc4)cc3)c2)[C@H](O)[C@H]1O,> 50
8,COc1ccc2cc(Cc3cc([C@@H]4O[C@H]([C@H](O)CO)[C@H](O)[C@H]4O)ccc3Cl)ccc2c1,5.1
9,OC[C@@H](O)[C@H]1O[C@@H](c2ccc(Cl)c(Cc3ccc4c(c3)OCO4)c2)[C@H](O)[C@H]1O,> 50
10,CCOc1ccc(Cc2cc([C@@H]3O[C@H]([C@H](O)CO)[C@H](O)[C@H]3O)ccc2Cl)cc1,> 50
11,CC(C)c1ccc(Cc2cc([C@@H]3O[C@H]([C@H](O)CO)[C@H](O)[C@H]3O)ccc2Cl)cc1,33

# Now from value to compound:
row,EC50 [µM],Compound
1,35,COc1ccc(Cc2cc([C@@H]3O[C@H]([C@H](O)CO)[C@H](O)[C@H]3O)ccc2Cl)cc1
2,> 50,COc1cccc(Cc2cc([C@@H]3O[C@H]([C@H](O)CO)[C@H](O)[C@H]3O)ccc2Cl)c1
3,> 50,COc1ccccc1Cc1cc([C@@H]2O[C@H]([C@H](O)CO)[C@H](O)[C@H]2O)ccc1Cl
4,> 50,OC[C@@H](O)[C@H]1O[C@@H](c2ccc(Cl)c(Cc3ccc(F)cc3)c2)[C@H](O)[C@H]1O
5,3.7,CSc1ccc(Cc2cc([C@@H]3O[C@H]([C@H](O)CO)[C@H](O)[C@H]3O)ccc2Cl)cc1
